The results in this text go back to ChEMBL document CHEMBL3271964, “Synthesis and biological activity of new 2-nitroimidazole derivatives” (J Med Chem, 1978).

As a reminder, the MIC is the smallest concentration in the dilution series that meets the test's criterion for growth inhibition. A low value points to a more susceptible organism. A word on the ED50: it is the dose that gives a 50% effect, or the effect in half of the subjects. Low readings indicate an effect at a small dose, high ones a need for a large dose. The LD50 is the dose expected to kill half of the subjects tested.

For data set [1], the system named is Mus musculus. The data set is described as follows: Toxicity in CF1 mouse assessed as change in sleeping time at 1 mg/kg, po administered 30 mins prior to hexobarbital sodium challenge relative to vehicle-treated control. Particulars: in vivo, 0.5 h. Also on record: dose 1 mg/kg, route oral. The format is organism-based.
For a further data set, the system named is Staphylococcus aureus. The experiment in a line: Antimicrobial activity against Staphylococcus aureus Tour by microtitre method. The format is functional.
Another data set concerns Streptococcus pyogenes. The experiment in a line: Antimicrobial activity against Streptococcus pyogenes C 203 by microtitre method. The format is functional.
The subject of a further data set is Clostridium perfringens. The data set is described as follows: Antimicrobial activity against Clostridium perfringens ISS 30543 by broth dilution method. The format is functional. (In broth dilution the organism is exposed to a series of concentrations in liquid medium.)
Data set [2] deals with Mycoplasmoides gallisepticum. The experiment in a line: Antimicrobial activity against Mycoplasma gallisepticum S6 Weybridge by broth dilution method. The format is functional.
Data set [3] deals with Trichomonas vaginalis. The data set is described as follows: Antimicrobial activity against Trichomonas vaginalis by broth dilution method. The format is functional.
Data set [4] concerns Trichomonas vaginalis. The data set is described as follows: Antimicrobial activity against Trichomonas vaginalis infected in po dosed mouse. The format is functional. The essentials:
(§1)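 Mice infected subcutaneously, then dosed orally. Vehicle depended on compound: suspension in aqueous 0.75% sodium carboxymethylcellulose, DMF-H₂O, DMF-phosphate buffer pH 7.38, or water. ED₅₀ determined, with metronidazole run in parallel. The relative value is ED₅₀ (test) / ED₅₀ (metronidazole).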

Data set [5] deals with Trichomonas vaginalis. The experiment in a line: Antimicrobial activity against Trichomonas vaginalis infected in po dosed mouse relative to metronidazole. The format is functional. The gist of the method: as §1
The nature of data set [6]: Acute toxicity in po dosed mouse. The format is organism-based. Particulars: in vivo. The gist of the method:
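Acute toxicity in mice by the oral route. Compounds were given as suspensions in aqueous 0.5% Methocel 90-HG.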

Data set [7] is described as follows: Therapeutic index, ratio of LD50 for po dosed mouse to ED50 for Trichomonas vaginalis infected in po dosed mouse. The format is organism-based. The conditions noted are these: in vivo, read-out: Ratio LD50/ED50. The essentials:
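Ratio of two mouse values, both dosed orally. The LD50 comes from acute toxicity, with compounds suspended in aqueous 0.5% Methocel 90-HG. The ED50 comes from subcutaneous T. vaginalis infection treated orally. The ED50 vehicle varied by compound: suspension in aqueous 0.75% sodium carboxymethylcellulose, DMF-H2O, DMF-phosphate buffer pH 7.38, or H2O.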

The subject of data set [8] is Mus musculus. The data set is described as follows: Toxicity in CF1 mouse assessed as reduction in curiosity at 10 to 600 mg/kg, po by Irwin test. Also on record: dose 10-600 mg/kg, route oral. Particulars: in vivo. The format is organism-based. The gist of the method:
(§2)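 Irwin observational method in male CF1 mice (19–22 g). Oral dosing of a suspension in 0.5% Methocel 90-HG at 10 mL/kg, up to 600 mg/kg; controls received saline. Directly observable behavioural and autonomic changes were scored, with the threshold dose for onset recorded.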

The test system of data set [9] is Mus musculus. The data set is described as follows: Toxicity in CF1 mouse assessed as reduction in spontaneous activity at 10 to 600 mg/kg, po by Irwin test. The format is organism-based. Also on record: dose 10-600 mg/kg, route oral. Particulars: in vivo. The gist of the method: as §2
In data set [10] the test system is Mus musculus. The data set is described as follows: Toxicity in CF1 mouse assessed as reduction in body tone at 10 to 600 mg/kg, po by Irwin test. The format is organism-based. Details: dose 10-600 mg/kg, route oral. The conditions noted are these: in vivo. The essentials:
as §2

For data set [11], the system named is Mus musculus. The data set is described as follows: Toxicity in CF1 mouse assessed as reduction in heart rate at 10 to 600 mg/kg, po by Irwin test. The format is organism-based. Details: dose 10-600 mg/kg, route oral. The conditions noted are these: in vivo. The essentials: as §2
In data set [12] the test system is Mus musculus. The experiment in a line: Toxicity in CF1 mouse assessed as reduction in respiratory rate at 10 to 600 mg/kg, po by Irwin test. The format is organism-based. Also on record: dose 10-600 mg/kg, route oral. Particulars: in vivo. The essentials: as §2
Data set [13] relates to Mus musculus. The experiment in a line: Toxicity in CF1 mouse assessed as reduction in opening of eyelid at 10 to 600 mg/kg, po by Irwin test. Also on record: dose 10-600 mg/kg, route oral. The format is organism-based. The conditions noted are these: in vivo. The essentials: as §2
For data set [14], the system named is Mus musculus. The experiment in a line: Toxicity in CF1 mouse assessed as flaccid paralysis at 600 mg/kg, po by Irwin test. The format is organism-based. Details: dose 600 mg/kg, route oral. The conditions noted are these: in vivo. The gist of the method: as §2
Data set [15] relates to Mus musculus. The data set is described as follows: Toxicity in CF1 mouse assessed as change in sleeping time at 300 mg/kg, po administered 30 mins prior to hexobarbital sodium challenge relative to vehicle-treated control. The conditions noted are these: in vivo, 0.5 h. The format is organism-based. Details: dose 300 mg/kg, route oral. The gist of the method: (§3)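 Male CF1 mice (19–22 g), groups of 30, given oral doses as a 0.5% Methocel 90-HG suspension at 10 mL/kg; saline controls (90 animals). Hexobarbital sodium 75 mg/kg ip given 30 min later, at 25–26 °C. Sleeping time given as mean ± SE and as % change vs controls; Dunnett's t test.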

The subject of data set [16] is Mus musculus. The data set is described as follows: Toxicity in CF1 mouse assessed as change in sleeping time at 600 mg/kg, po administered 30 mins prior to hexobarbital sodium challenge relative to vehicle-treated control. The format is organism-based. Details: dose 600 mg/kg, route oral. The conditions noted are these: in vivo, 0.5 h. The gist of the method:
as §3

Data set [17] relates to Mus musculus. The experiment in a line: Inhibition of strychine sulfate/pentetrazole-induced death in CF1 mouse at 300 to 600 mg/kg, po administered 60 mins prior to strychine sulfate/pentetrazole challenge. The format is functional, organism-based.
The subject of data set [18] is Mus musculus. The experiment in a line: Toxicity in CF1 mouse assessed as ataxia at 10 to 600 mg/kg, po by Irwin test. The format is organism-based. Details: dose 10-600 mg/kg, route oral. The conditions noted are these: in vivo. The essentials:
as §2

Data set [19] deals with Mus musculus. The data set is described as follows: Toxicity in CF1 mouse assessed as cyanosis at 10 to 600 mg/kg, po by Irwin test. The format is organism-based. Details: dose 10-600 mg/kg, route oral. The conditions noted are these: in vivo. The essentials:
as §2

Values after ≈ are worked out from the molar mass of the structure shown. Active and inactive are the calls of the source.

On to `CN(C)CCCN1c2ccccc2Sc2ccc(Cl)cc21.Cl` [CHLORPROMAZINE HYDROCHLORIDE], for which the Activity with Mus musculus [1] amounted to 57.7%.

Take `Cn1c(C(C)(C)OC(=O)Nc2ccccc2)cnc1[N+](=O)[O-]`: the MIC is above 100 µg/mL in the data set with Staphylococcus aureus; above 100 µg/mL against Streptococcus pyogenes; 3.1 µg/mL (≈ 10.2 µM) in the data set on Clostridium perfringens; 25 µg/mL (≈ 82.2 µM) in [2]; 100 µg/mL (≈ 329 µM) against Trichomonas vaginalis [3]. The same molecule showed an ED50 with Trichomonas vaginalis [4] of 28.8 mg/kg. Further, the “Ratio ED50” value with Trichomonas vaginalis [5] stood at 2.88.

Take `CC(CO)c1cnc([N+](=O)[O-])n1C` (stereo not given): the MIC with Staphylococcus aureus turned out to be 25 µg/mL (≈ 135 µM); against Streptococcus pyogenes, 200 µg/mL (≈ 1080 µM); with Clostridium perfringens it was 0.8 µg/mL (≈ 4.32 µM); in [2], 50 µg/mL (≈ 270 µM); against Trichomonas vaginalis [3], 25 µg/mL (≈ 135 µM). In the data set on Trichomonas vaginalis [4], the ED50 is above 10 mg/kg. Further, the “Ratio ED50” value with Trichomonas vaginalis [5] was above 0.7.

For the molecule `COC(C)(C)c1cnc([N+](=O)[O-])n1C`, the MIC with Staphylococcus aureus was above 100 µg/mL; in the data set on Streptococcus pyogenes it was above 100 µg/mL; in the data set on Clostridium perfringens, 5 µg/mL (≈ 25.1 µM); in data set [2] it was above 100 µg/mL; against Trichomonas vaginalis [3], 5 µg/mL (≈ 25.1 µM). Further, in the data set with Trichomonas vaginalis [4], the 50% effect level (ED50) was put at a dose of 8.12 mg/kg. In addition, in the data set on Trichomonas vaginalis [5], the “Ratio ED50” value is recorded as 0.81. For the same molecule, the LD50 in data set [6] came out at 805 mg/kg. Further, the selectivity ratio in data set [7] worked out at 99.

For the molecule `Cc1ncc([N+](=O)[O-])n1CCO` [METRONIDAZOLE], the MIC in the data set on Staphylococcus aureus is above 300 µg/mL; against Streptococcus pyogenes, above 300 µg/mL; against Clostridium perfringens, 0.6 µg/mL (≈ 3.51 µM); in data set [2], above 300 µg/mL; against Trichomonas vaginalis [3], 5 µg/mL (≈ 29.2 µM). Also, in data set [7], the selectivity ratio was determined as 658. Further, the Activity entry in the data set with Mus musculus [8], in the data set with Mus musculus [9], in the data set on Mus musculus [10], in the data set on Mus musculus [11], in the data set with Mus musculus [12] and with Mus musculus [13] was “Toxic” in each case. Also, the Activity result in the data set on Mus musculus [14] was “Toxic”; with Mus musculus [15], 29.2%; in the data set with Mus musculus [16] it was 55.9%; in the data set with Mus musculus [18], “Toxic”; in the data set with Mus musculus [19] it was “Toxic”. In addition, in the data set on Mus musculus [17], the inhibition result is “Active”.

Turning to `Cn1c(C(C)(C)OC(N)=O)cnc1[N+](=O)[O-]`, the MIC in the data set with Staphylococcus aureus was above 100 µg/mL; with Streptococcus pyogenes, 100 µg/mL (≈ 438 µM); against Clostridium perfringens, 10 µg/mL (≈ 43.8 µM); in [2], above 100 µg/mL; against Trichomonas vaginalis [3], 10 µg/mL (≈ 43.8 µM). The molecule further displayed an ED50 in the data set on Trichomonas vaginalis [4] of 5.74 mg/kg. Moreover, the “Ratio ED50” value in the data set on Trichomonas vaginalis [5] worked out at 0.4. In data set [6], the LD50 was 900 mg/kg. The selectivity ratio in data set [7] was determined as 156.

Regarding `CCS(=O)(=O)CCn1c([N+](=O)[O-])cnc1C` [TINIDAZOLE], the MIC against Staphylococcus aureus is 300 µg/mL (≈ 1210 µM); against Streptococcus pyogenes, above 300 µg/mL; against Clostridium perfringens, 0.3 µg/mL (≈ 1.21 µM); in [2], above 300 µg/mL; against Trichomonas vaginalis [3] it was 3.1 µg/mL (≈ 12.5 µM). In the data set on Trichomonas vaginalis [4], the ED50 was determined as 2.5 mg/kg. Besides, in the data set with Trichomonas vaginalis [5], the “Ratio ED50” value was 0.43. Besides, the median lethal dose (LD50) in [6] is 3200 mg/kg. In [7], the selectivity ratio turned out to be 1280.
